Experimental findings from ChEMBL document CHEMBL1131767, “Substituted coumarins as esterase-sensitive prodrug moieties with improved release rates” (Bioorg Med Chem Lett, 1999) are described below.

The first data set is filed under the species Sus scrofa. Description: Pseudo first order rate constant to release model amine drug after esterase catalyzed hydrolysis at an enzyme concentration of 1 unit/mL. The gist of the method:
(§1)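 Porcine liver esterase (PLE), about 1 unit/mL, incubated with the model prodrug in 0.05 M phosphate buffer at pH 7.4 and 37 ± 0.5 °C. Amine release was followed by UV. The pseudo-first-order rate constant (kobs, min⁻¹) and the half-life (min) are reported.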
Molecule `CCN(CC)C(=O)/C=C\c1c(C)cc(C)cc1OC(C)=O` displayed a K obs x10e2 of 3.7 min⁻¹.
As for `CC(=O)Oc1cc(C)cc(C)c1/C=C\C(=O)N(C)Cc1ccccc1`, the K obs x10e2 came to 11 min⁻¹.
The same measure, in the same setting: next, `CC(=O)Oc1ccccc1/C=C\C(=O)N(C)Cc1ccccc1`: 2.13 min⁻¹.
Consider `CCN(CC)C(=O)/C=C\c1ccccc1OC(C)=O`, for which the K obs x10e2 came to 0.37 min⁻¹.
As to `CCN(CC)C(=O)/C=C\c1c(C)ccc(C)c1OC(C)=O`, the K obs x10e2 worked out at 6.1 min⁻¹.
The same measure, in the same setting: then `CC(=O)Oc1c(C)ccc(C)c1/C=C\C(=O)N(C)Cc1ccccc1`, with 14.4 min⁻¹.

Test system in another data set: not listed separately
In words: Compound was evaluated for the half life. It counts as ADME. In short, it runs like this: as §1
With `CCN(CC)C(=O)/C=C\c1c(C)cc(C)cc1OC(C)=O`, the half-life worked out at 18.8 min.
Take `CC(=O)Oc1cc(C)cc(C)c1/C=C\C(=O)N(C)Cc1ccccc1`: the half-life turned out to be 6.3 min.
As to `CC(=O)Oc1ccccc1/C=C\C(=O)N(C)Cc1ccccc1`, the half-life worked out at 32.5 min.
The same measure, in the same setting: then `CCN(CC)C(=O)/C=C\c1ccccc1OC(C)=O`, with 188 min.
The same measure, in the same setting: then `CCN(CC)C(=O)/C=C\c1c(C)ccc(C)c1OC(C)=O`, with 11.4 min.
Same read-out and setting: next, `CC(=O)Oc1c(C)ccc(C)c1/C=C\C(=O)N(C)Cc1ccccc1`: 4.8 min.

By half-life is commonly meant the time needed for the level to fall by half in the phase considered.
